# Assay outcomes from PubChem BioAssay.
# Shown are actives, neighbours in structure and some others; about 2.5% of the full set was active somewhere.
# B2AR ag = activates human beta-2 adrenergic receptor causing internalization | P07550 | Am2.2-beta2AR cells, FAP receptor internalization, flow cytometry | response, % (concentration not given with the values) | 340,000 compounds, 0.43% hits | AID 504454;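 active = response above a set limit, near 3 SD of response in nonfluorescent compounds, cut at about 42% in these data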
# Target sequence (P07550 whole entry, looked up): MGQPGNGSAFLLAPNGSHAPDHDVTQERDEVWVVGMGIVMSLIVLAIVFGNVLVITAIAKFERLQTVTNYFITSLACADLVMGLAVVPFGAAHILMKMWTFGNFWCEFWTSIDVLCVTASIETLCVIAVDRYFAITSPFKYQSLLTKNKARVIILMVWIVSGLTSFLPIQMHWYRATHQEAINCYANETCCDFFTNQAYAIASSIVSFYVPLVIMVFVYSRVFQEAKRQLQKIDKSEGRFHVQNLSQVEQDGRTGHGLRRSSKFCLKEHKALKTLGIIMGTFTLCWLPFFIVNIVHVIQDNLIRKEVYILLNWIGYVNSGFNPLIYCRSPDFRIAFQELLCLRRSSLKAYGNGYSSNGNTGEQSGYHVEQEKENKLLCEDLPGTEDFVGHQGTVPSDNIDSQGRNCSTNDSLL
# UHRF1 binding = UHRF1 methyl-DNA binding inhibition | inhibition, % at 4.4 µM | Q96T88 | 370,000 compounds, 0.75% hits | UHRF1 binding to methylated oligo, TR-FRET | AID 687016; in the data active = inhibition above about 21%;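 note: UHRF1 SRA domain binding a hemimethylated CpG hairpin DNA probe; 0% = median of test compound wells and 100% = reference inhibitor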
# Rin1 Abl inh = blocks binding of human Rin1 to Abl | 360,000 compounds, 0.4% hits | AID 588664 | P00519+Q13671 | TR-FRET Rin1/Abl binding, biochemical | inhibition, % at 7.35 µM; in the data active = inhibition above about 5%, passing the limit was not always enough
# Arrestin-AP2 inh = inhibitors of human beta-arrestin and AP2 interaction; AID 504490; 340,000 compounds, 0.31% hits; FITC-arrestin peptide / GST-AP2 beads, flow cytometry; AP2 beta2 appendage carries R879A mutation; inhibition, % at 10 µM;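 active = inhibition above a set limit, near 3 SD of compounds lacking own fluorescence, cut at about 54% in these data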;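 note: plate controls were DMSO wells for no effect and 5 µM unlabelled arrestin peptide for full effect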
#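 System: GST-AP2 R879A bound to glutathione beads, E. coli-expressed. Also added: 50 nM FITC-arrestin peptide. Schedule: compound with beads 12 min RT, then probe 1 h RT. Signal: bead flow cytometry, FITC channel. Read-out basis: percent response.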
# MBD2 DNA inh = inhibitors of human MBD2 binding to methylated oligonucleotide | Q9UBB5 | TR-FRET | inhibition, % at 4.4 µM | 370,000 compounds, 0.31% hits | AID 686964; in the data active = inhibition above about 13%
# ABHD5-PLIN5 inh = ABHD5-PLIN5 protein interaction inhibition. Q00G26+Q8WTS1. Split G. princeps luciferase complementation, luminescence, 4 h. inhibition, % at 4 µM. 360,000 compounds, 0.78% hits. AID 602281;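 active = inhibition above the mean inhibition across every tested compound plus 3 SD, cut at about 22% in these data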;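 note: 0% = DMSO only wells and the 100% control is not disclosed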
# Numbers without * were called inactive; · = no result shown.
SMILES,B2AR ag,UHRF1 binding,Rin1 Abl inh,Arrestin-AP2 inh,MBD2 DNA inh,ABHD5-PLIN5 inh
COCc1cn([C@H]2C[C@@H]3O[C@H](CO)CC[C@@H]3O[C@@H]2CCc2ccc(-c3ccc(OC)cc3)cc2)nn1,·,4,·,·,-2,·
CCn1c(=O)c(C(=O)NNS(=O)(=O)c2ccc(C)cc2)c(O)c2ccccc21,2,-5,0,-1,-7,-6
CCCCCCn1c(=O)n2n(c1=O)[C@@H]1CN(S(=O)(=O)c3ccc(C)cc3)C[C@]1(O)[C@@H](OC(=O)NCC1CCCCC1)C2,·,23*,-1,·,4,-20
O=C1NCCN(CC2CCN(CCc3ccc(Cl)c(Cl)c3)CC2)C1=O,2,24*,-5,10,11,11
CN(Cc1ccccc1)S(=O)(=O)c1cccc(C(=O)OCc2ccccc2)c1,·,0,·,·,-3,·
COc1ccc(S(=O)(=O)c2c(N)n(Cc3ccco3)c3nc4ccccc4nc23)cc1,-5,0,-5,9,2,24*
Cc1cc(C)c2c(n1)SCC(=O)N2CC(=O)Nc1cccc(Cl)c1,1,1,0,-2,-2,-8
Cc1ccc(OCC(=O)Nc2ccccc2C(N)=O)cc1,1,5,-2,6,-2,2
COc1ccc2c(c1)CCCN2C(=O)C1CCCN(S(=O)(=O)c2cccc3cccnc23)C1 (centres undefined),·,-2,·,·,-4,·
CCOC(=O)c1c(N)n(-c2ccc(N)cc2)c2nc3ccccc3nc12,-20,0,-3,8,-1,7
COc1c(-c2ccc(O)cc2)oc2cc(O)cc(O)c2c1=O,19,28*,11,7,11,-2
CCOC(=O)C1CCCCN1C(=O)c1ccc2nc(Cc3ccc(OC)cc3)oc2c1 (centres undefined),8,1,1,29,3,5
Cc1ccc2c(c1)C(=O)C(=O)N2Cc1ccc(F)cc1,15,0,-3,32,-3,16
COc1ccc(Cn2c(C)nc3c(c2=O)c2nc4ccccc4nc2n3Cc2ccco2)cc1,12,17,-1,8,18*,33*
CCCC1CC(C)(/C(C)=N\NC(N)=S)OC1=O (centres undefined),2,0,3,56*,-2,-1
CCOc1ccc(-n2c(SCC(=O)Nc3ccc(S(=O)(=O)Nc4cc(C)nc(C)n4)cc3)nnc2-c2cccc(C)c2)cc1,·,0,·,·,-4,·
Cc1occc1C(=O)N(Cc1nc(-c2ccccc2)no1)C(C)C,4,24*,7,16,5,1
COc1ccc(NC(=O)c2ccc(NC(=O)CN(C)CC(=O)Nc3c(C)cccc3C)cc2)cc1,8,22*,-2,-4,0,2
COC(=O)[C@@]12CCCCC3=C1N(CCC3)C(=O)[C@H]2CC(=O)N1CCN(C(=O)c2ccco2)CC1,·,-1,·,·,3,·
COc1ccc(C(C(=O)N(C)C2CCCC2)N(Cc2ccc(F)cc2)C(=O)c2sccc2Cl)cc1OC (centres undefined),·,1,·,·,-2,·
FC(F)(F)c1ccccc1NC(=S)OCCN1CCCC12CCC(c1ccccc1)CC2 (centres undefined),·,-3,·,·,1,·
C=CCSC1=N/C(=C\c2sccc2C)C(=O)S1,5,-1,-4,33,-1,-5
O=C(Nc1ccc(OC(F)(F)F)cc1)Nc1c(-c2ccccc2)nc2ncccn12,·,-5,·,·,1,·
Cc1ccc(CN2CCCCC(NC(=O)c3ccc4ccccc4c3)C2=O)cc1 (centres undefined),·,-2,·,·,-3,·
CCOc1ccc(-n2c(N)c(C(=O)NCc3ccco3)c3nc4ccccc4nc32)cc1,15,·,-2,14,·,33*
COc1ccc(CN2CCC(C(=O)NC(C)c3cccc4ccccc34)CC2)cc1 (centres undefined),·,·,-2,·,·,7
N#C/C(=C/c1ccncc1)c1nc2ccccc2c(=O)[nH]1,14,-1,1,4,-1,8
Cc1ccc(-n2sc3ccccc3c2=O)cc1S(=O)(=O)N1CCCCC1,5,16,1,90*,9,104*
COC(=O)c1sc(S(=O)(=O)N2CCC(C)CC2)c(C(=O)OC)c1C,5,24*,-1,23,-3,-6
COc1cccc(OC[C@@H](O)CN2CCC(C(O)(c3ccccc3)c3ccccc3)CC2)c1,·,-1,·,·,-4,·
